Measured values published in PubChem BioAssay.
Values joined by “and” are separate entries in the source; they are usually repeats but may differ in a detail not shown here. Identical values can stand only once. Active and inactive are the calls of the source.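 The calls were made as follows, unless noted: active = viability loss from added drug above about 55%, and viability with drug at most 40%, in both replicates (limit read from the data, passing the limit was not always enough); inconclusive = both conditions met in only one replicate; inactive = neither replicate meets both conditions.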

Key:
[1] = SK-BR-3 cell growth inhibitors, pilot screen, 24 h, human (AID 572;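 active = viability at or below 10% of carrier control in both of two separate runs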;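 also: compound exposure lasted between 18 and 24 h rather than exactly 24 h; 100% = carrier-treated control wells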); conditions: SK-BR-3 viability, CellTiter-Glo luminescence, at 10 µM, stronger effect = lower value
[2] = HUVEC growth inhibition – cell-based, human, primary screen (AID 575;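 active = viability at or below 30% in both replicate assays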;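 also: 100% = median of untreated cell wells with 0.1% DMSO on each plate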); conditions: HUVEC proliferation, CellTiter-Glo luminescence, 72 h; at 10 µM; stronger effect = lower value
How it was run: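 Test system – primary HUVEC, no more than 12 passages · Dosing – one dose, 10 µM final, 0.1% DMSO · Times – 72 h treatment at 37 °C · Measured by – ATP-based CellTiter-Glo luminescent read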

[3] = growth inhibitors of H69AR lung tumor, primary screen, human, duplicate replicates (AID 580;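 active = viability at or under a set limit in both replicates, limit being median viability minus 3 SD, cut at about 48% in these data, passing the limit was not always enough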;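 also: 100% = mean luminescence of untreated wells and 0% = no signal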); conditions: H69AR lung tumor cells viability, ATP luminescence, 72 h; at 10 µM; stronger effect = lower value
[4] = reversal of MRP1-mediated doxorubicin resistance, pilot screen, H69AR cells, doxorubicin co-treatment (AID 601); conditions: CellTiter-Glo, 72 h, at 10 µM; for differential viability (reversal): stronger effect = higher value
[5] = 384-well plate pilot, post-Golgi transport modulator project, inhibition of yeast transport mutant growth (AID 636; in the data active = inhibition above about 31%); conditions: absorbance 615 nm, about 18 h, stronger effect = higher value
[6] = growth suppression of yeast trafficking mutant, preliminary HTS, modulators of trafficking downstream of Golgi apparatus project, 1536-format plate, OD 615 nm (AID 637; in the data active = inhibition above about 30%); conditions: yeast transport mutant growth, absorbance 615 nm, 18 h; stronger effect = higher value
[7] = H69AR cells + 2 uM doxorubicin, measured here: viability with 2 uM doxorubicin, stronger effect = lower value
[8] = H69AR cells, compound alone cytotoxicity

SMILES	viability [1]	viability [2]	viability [3]	differential viability (reversal) ([4]; H69AR cells + 2 uM doxorubicin)	viability [4, 7]	viability [4, 8]	inhibition [5]	inhibition [6]
CC1CN(C(=O)CSc2nnc(-c3ccc(Cl)cc3)n2C)CC(C)O1 (stereo unspecified)	78% (inactive)	110% (inactive)	99.5% (inactive)	5.23% (inactive)	94.2%	99.5%	-6.08% (inactive)	2.91% (inactive)
C=CCn1c(=O)c2ccccc2n2c(SC(C)C(=O)Nc3nc(-c4ccccc4)cs3)nnc12 (stereo unspecified)	66% (inactive)	65.7% (inactive)	79.6% (inactive)	-2.34% (inactive)	81.9%	79.6%	2.6% (inactive)	5.41% (inactive)
COc1ccc(N2C(=O)c3cccc4cccc(c34)C2=O)nn1	82% (inactive)	90.8% (inactive)	92.3% (inactive)	-7.67% (inactive)	100%	92.3%	-5.89% (inactive)	5.09% (inactive)
O=C(NCCC1=CCCCC1)C1CCN(S(=O)(=O)c2cnc[nH]2)CC1	83% (inactive)	111% (inactive)	104% (inactive)	15.5% (inactive)	88.1%	104%	-5.6% (inactive)	-1.27% (inactive)
COCCCn1nnnc1SCC(=O)Nc1nc(C)c(C)s1	109% (inactive)	89.2% (inactive)	88.1% (inactive)	2.5% (inactive)	85.6%	88.1%	-2.88% (inactive)	1.13% (inactive)
O=C(COC(=O)CCOc1ccccc1)Nc1ccc(Cl)cn1	75% (inactive)	102% (inactive)	91% (inactive)	-17% (inactive)	108%	91%	-2.74% (inactive)	-4.36% (inactive)
CC(Sc1nnnn1C)C(=O)Nc1ccc(Oc2ccccc2)cc1 (stereo unspecified)	92% (inactive)	87.8% (inactive)	97.8% (inactive)	11% (inactive)	86.8%	97.8%	-7.53% (inactive)	0.97% (inactive)
Cc1cc(NC(=O)CCCC(=O)Nc2ccc(F)cc2)no1	101% (inactive)	96.8% (inactive)	97% (inactive)	-0.445% (inactive)	97.5%	97%	-1.56% (inactive)	-1.48% (inactive)
O=C(CN1C(=O)CCS(=O)(=O)c2ccccc21)Nc1cccc(F)c1	115% (inactive)	115% (inactive)	106% (inactive)	9.57% (inactive)	96.5%	106%	3.65% (inactive)	-1.09% (inactive)
CCOC(=O)c1c(NC(=O)OC)sc2c1CCC2	129% (inactive)	89.7% (inactive)	87.1% (inactive)	-0.775% (inactive)	87.9%	87.1%	0.65% (inactive)	-4.75% (inactive)
Cc1cc(C(C)(C)C)cc(C)c1CC1=NCCN1	120% (inactive)	86.3% (inactive)	89.9% (inactive)	7.59% (inactive)	82.3%	89.9%	-2.73% (inactive)	-4.5% (inactive)
CCCCc1c(O)nc(N2CCN(Cc3ccccc3)CC2)[nH]c1=O	93% (inactive)	98.8% (inactive)	96.1% (inactive)	-1.67% (inactive)	97.8%	96.1%	-7.16% (inactive)	-1.82% (inactive)
O=C(c1c(Cl)nc2sccn12)N(C(=O)c1c(Cl)nc2sccn12)c1ccc(Cl)cn1	131% (inactive)	43.6% (inactive)	70.8% (inactive)	-7.89% (inactive)	78.7%	70.8%	-3.38% (inactive)	3.11% (inactive)
CCc1nnc(NC(=O)CSc2nnc(-c3cc4ccccc4cc3O)n2CC)s1	84% (inactive)	78.4% (inactive)	90.1% (inactive)	1.08% (inactive)	89.1%	90.1%	-1.95% (inactive)	-3.28% (inactive)
COCC(=O)Nc1c(C(=O)Nc2ccccc2OC)oc2ccccc12	78% (inactive)	59% (inactive)	75.1% (inactive)	-7.66% (inactive)	82.8%	75.1%	-8.78% (inactive)	-2.79% (inactive)
C[N+](C)(C)CCOP(=O)([O-])OC[C@H](O)CO	100% (inactive)	99.1% (inactive)	96% (inactive)	0.95% (inactive)	95%	96%	-2.99% (inactive)	-5.17% (inactive)
CCC(C)NCC(O)COCc1ccc(Cl)cc1 (stereo unspecified)	89% (inactive)	101% (inactive)	99.7% (inactive)	11.5% (inactive)	88.2%	99.7%	0.52% (inactive)	-4.59% (inactive)
O=C(CSc1ccc(-c2ccccc2)nn1)N1CCOCC1	94% (inactive)	105% (inactive)	95.2% (inactive)	13.2% (inactive)	82%	95.2%	-6.44% (inactive)	-4.73% (inactive)
Cc1cc(C(=O)Nc2c(C)n(C)n(-c3ccccc3)c2=O)c(C)o1	71% (inactive)	105% (inactive)	110% (inactive)	11.8% (inactive)	98.4%	110%	-8.08% (inactive)	4.91% (inactive)

SMILES	viability [1]	viability [2]	viability [3]	differential viability (reversal) ([4]; H69AR cells + 2 uM doxorubicin)	viability [4, 7]	viability [4, 8]	inhibition [5]	inhibition [6]
CC1(C)CC(=O)CC(=Nc2ccc(C(=O)O)cc2)C1	92% (inactive)	97.3% (inactive)	87.7% (inactive)	-4.41% (inactive)	92.1%	87.7%	-3.64% (inactive)	-0.16% (inactive)
Nc1nc(Cl)nc2c1ncn2[C@H]1C[C@H](O)[C@@H](CO)O1	116% (inactive) and 105% (inactive)	67% (inactive) and 36.3% (inactive)	93.8% (inactive)	-9.28% (inactive) and -31.8% (inactive)	103% and 81.2%	93.8% and 49.4%	2.34% (inactive) and 0.52% (inactive)	1% (inactive) and -1% (inactive)
COC(=O)C1(C)NC(c2cccs2)C2C(=O)N(c3ccccc3F)C(=O)C21 (stereo unspecified)	80% (inactive)	96.3% (inactive)	99.3% (inactive)	4.93% (inactive)	94.4%	99.3%	-0.27% (inactive)	-0.48% (inactive)
O=C(c1nn2cccnc2c1Cl)N1CCN(c2ccccc2)CC1	66% (inactive)	102% (inactive)	108% (inactive)	10.1% (inactive)	97.8%	108%	-6.99% (inactive)	3.82% (inactive)
O=C(CCN1C(=O)c2ccccc2C1=O)N1CCN(C(=O)c2ccccc2)CC1	106% (inactive)	108% (inactive)	101% (inactive)	8.3% (inactive)	92.3%	101%	-3.25% (inactive)	4.59% (inactive)
CS(=O)(=O)N(CC(=O)Nc1ccc2c(c1)OCO2)Cc1ccc(Cl)cc1	70% (inactive)	88.5% (inactive)	95% (inactive)	-7.89% (inactive)	103%	95%	-6.58% (inactive)	2.73% (inactive)
CCN(CCCc1ccccc1)CCCc1ccccc1	76% (inactive)	77.6% (inactive)	78.6% (inactive)	-12.7% (inactive)	91.2%	78.6%	2.34% (inactive)	15% (inactive)
O=C(COC(=O)c1ccccc1C(=O)c1ccccc1)c1ccco1	59% (inactive)	105% (inactive)	90.3% (inactive)	2.52% (inactive)	87.8%	90.3%	-1.1% (inactive)	2.36% (inactive)
Cc1ccc(-n2c(N)c(C(N)=O)sc2=S)cc1	87% (inactive)	112% (inactive)	87.9% (inactive)	-0.38% (inactive)	88.3%	87.9%	-3.24% (inactive)	0.73% (inactive)
CCCn1c(=NC(C)=O)c(C#N)cc2c(=O)n3cccc(C)c3nc21	89% (inactive)	108% (inactive)	87.3% (inactive)	-3.01% (inactive)	90.3%	87.3%	0.81% (inactive)	-3.45% (inactive)
Cn1c(=O)c2c(nc(SCC(=O)N3CCCc4ccccc43)n2C)n(C)c1=O	94% (inactive)	107% (inactive)	102% (inactive)	7.81% (inactive)	93.9%	102%	1.22% (inactive)	-2.73% (inactive)
Cc1nc2ncnn2c(C)c1CCC(=O)NCCCN1CCN(c2cccc(Cl)c2)CC1	78% (inactive)	76.4% (inactive)	96.5% (inactive)	6.44% (inactive)	90.1%	96.5%	-2.21% (inactive)	-3.77% (inactive)
Cc1nccn1CCCN1C(=O)OC2(CCCCC2)C1(C)O (stereo unspecified)	90% (inactive)	88.1% (inactive)	98.5% (inactive)	-3.27% (inactive)	102%	98.5%	-7.53% (inactive)	-1.29% (inactive)
CC1=C(C(=O)Nc2ccccc2C)C2(CCCC2)C(C(N)=O)C(=O)N1 (stereo unspecified)	114% (inactive)	81.7% (inactive)	90% (inactive)	1.6% (inactive)	88.4%	90%	0.96% (inactive)	0% (inactive)
CC(C)NC(=O)c1ccccc1NC(=O)CCS(=O)(=O)Cc1ccccc1	116% (inactive)	107% (inactive)	87.7% (inactive)	-1.34% (inactive)	89.1%	87.7%	-1.64% (inactive)	9.82% (inactive)
COc1cccc(NC(=O)N(Cc2ccco2)C(C)c2cccs2)c1 (stereo unspecified)	92% (inactive)	88.9% (inactive)	89.8% (inactive)	16.8% (inactive)	73%	89.8%	-0.52% (inactive)	-4.1% (inactive)
COc1cc(C)c(Br)cc1S(=O)(=O)N1CCOCC1	84% (inactive)	99.6% (inactive)	100% (inactive)	14.5% (inactive)	86%	100%	-5.48% (inactive)	-0.18% (inactive)
C#CCSc1nc(-c2cccs2)ccc1C#N	91% (inactive)	95.1% (inactive)	71.4% (inactive)	-22.5% (inactive)	93.9%	71.4%	-0.96% (inactive)	21.8% (inactive)
